Our source for the K obs / 1, k obs / 1 and [I] values is ChEMBL document CHEMBL1128722, “Mechanism-based isocoumarin inhibitors for human leukocyte elastase. Effect of the 7-amino substituent and 3-alkoxy group in 3-alkoxy-7-amino-4-chloroisocoumarins on inhibitory potency” (J Med Chem, 1995).

The first experiment has as its target T1, Cathepsin G (Homo sapiens) (UniProt P08311).
T1 sequence (whole entry): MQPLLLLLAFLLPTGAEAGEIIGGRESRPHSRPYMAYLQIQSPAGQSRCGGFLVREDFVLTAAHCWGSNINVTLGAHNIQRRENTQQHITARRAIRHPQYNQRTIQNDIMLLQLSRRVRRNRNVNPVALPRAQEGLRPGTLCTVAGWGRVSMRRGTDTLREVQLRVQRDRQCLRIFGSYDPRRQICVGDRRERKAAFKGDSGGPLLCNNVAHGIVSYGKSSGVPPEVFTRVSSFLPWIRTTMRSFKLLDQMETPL
Description: Inhibition of cathepsin G at 35-710 uM. An outline of the steps:
(§1)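 Kitz–Wilson incubation method. Enzyme was preincubated with inhibitor (added in DMSO) in 0.1 M HEPES, 0.5 M NaCl, pH 7.5, at 25 °C. Aliquots were taken over time and diluted into pNA substrate: HLE MeO-Suc-Ala-Ala-Pro-Val-pNA (0.2–0.5 mM), PPE Suc-Ala-Ala-Ala-pNA, ChT and Cat G Suc-Val-Pro-Phe-pNA (0.4–0.5 mM). Release was read at 410 nm. kobs/[I] from ln(v0/vt) vs time. Mean of two determinations. Fast rates measured with equimolar inhibitor and enzyme.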
The molecule `CC(C)(C)NC(=O)Nc1ccc2c(Cl)c(OCCBr)oc(=O)c2c1` came in with a K obs / 1 of 56 M⁻¹ s⁻¹.
The molecule `CC(Br)COc1oc(=O)c2cc(N)ccc2c1Cl` (configuration not stated) registered a K obs / 1 of 150 M⁻¹ s⁻¹.
`O=c1oc(OCCBr)c(Cl)c2ccc(NC(=S)Nc3ccccc3)cc12` registered a K obs / 1 of 200 M⁻¹ s⁻¹.

A further experiment deals with T2, Neutrophil elastase (Homo sapiens) (UniProt P08246).
T2 sequence (whole entry): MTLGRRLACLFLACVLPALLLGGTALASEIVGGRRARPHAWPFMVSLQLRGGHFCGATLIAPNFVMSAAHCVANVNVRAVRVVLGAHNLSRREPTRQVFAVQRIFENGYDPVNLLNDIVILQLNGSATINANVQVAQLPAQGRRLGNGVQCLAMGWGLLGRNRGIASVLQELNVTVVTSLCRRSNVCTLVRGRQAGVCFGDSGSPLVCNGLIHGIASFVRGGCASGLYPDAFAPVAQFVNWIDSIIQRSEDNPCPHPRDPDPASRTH
The experiment is described as follows: Inhibition of human leukocyte elastase(HLE) at 0.7-1.7 uM. In outline: as §1
With `CCCOc1oc(=O)c2cc(NC(=O)CSC)ccc2c1Cl`, the k obs / 1 is more than 150000 M⁻¹ s⁻¹.
As for `CCCOc1oc(=O)c2cc(NC(=O)c3cccc([N+](=O)[O-])c3)ccc2c1Cl`, the k obs / 1 was more than 210000 M⁻¹ s⁻¹.
Molecule `CCCOc1oc(=O)c2cc(NC(=O)CC(C)C)ccc2c1Cl` gave a k obs / 1 of more than 220000 M⁻¹ s⁻¹.
`CCCOc1oc(=O)c2cc(NC(=O)[C@@H](NC(=O)OC(C)(C)C)C(C)C)ccc2c1Cl`: the k obs / 1 is 64000 M⁻¹ s⁻¹.
The molecule `CCCOc1oc(=O)c2cc(NC(=O)CCc3ccccc3)ccc2c1Cl` returned a k obs / 1 of more than 250000 M⁻¹ s⁻¹.
`CCCOc1oc(=O)c2cc(NC(C)=O)ccc2c1Cl`: the k obs / 1 was more than 190000 M⁻¹ s⁻¹.
`CCCOc1oc(=O)c2cc(NC(=O)OCC)ccc2c1Cl` returned a k obs / 1 of more than 180000 M⁻¹ s⁻¹.
`CCCOc1oc(=O)c2cc(NC(=O)CCC)ccc2c1Cl` had a k obs / 1 of more than 120000 M⁻¹ s⁻¹.

For the next experiment, the target named is T2, Neutrophil elastase (Homo sapiens). The experiment is described as follows: Second order inactivation rate constant for inhibition of human leukocyte elastase. An outline of the steps:
as §1
As to `CC(C)COc1oc(=O)c2cc(N)ccc2c1Cl`, the k obs / 1 stood at 2700 M⁻¹ s⁻¹.
Take `CC(C)Oc1oc(=O)c2cc(N)ccc2c1Cl`: the k obs / 1 amounted to 2000 M⁻¹ s⁻¹.
`COCCOc1oc(=O)c2cc(N)ccc2c1Cl` came in with a k obs / 1 of 390 M⁻¹ s⁻¹.
Same read-out and setting: the result for `COCCOCCOc1oc(=O)c2cc(N)ccc2c1Cl` reads 33 M⁻¹ s⁻¹.

Another experiment shares this target. Description: The second order inactivation rate constant expressed as inhibition of human leukocyte elastase (HLE). Inhibitor concentrations were 0.07-710 uM. In outline: as §1
`COC(=O)CCCC(=O)Nc1ccc2c(Cl)c(OCCBr)oc(=O)c2c1` showed a K obs / 1 of more than 170000 M⁻¹ s⁻¹.
`O=C(Nc1ccccc1)Nc1cccc(C(=O)NC(Cc2ccccc2)C(=O)Nc2ccc3c(Cl)c(OCCBr)oc(=O)c3c2)c1` (configuration not stated) showed a K obs / 1 of 21000 M⁻¹ s⁻¹.
As for `O=C(Nc1ccccc1)Nc1ccc(C(=O)NC(Cc2ccccc2)C(=O)Nc2ccc3c(Cl)c(OCCBr)oc(=O)c3c2)cc1` (configuration not stated), the K obs / 1 turned out to be 6100 M⁻¹ s⁻¹.
For `O=C(N[C@@H](Cc1ccccc1)C(=O)Nc1ccc2c(Cl)c(OCCBr)oc(=O)c2c1)c1ccccc1`, the K obs / 1 was 30000 M⁻¹ s⁻¹.
With `C[C@H](NC(=O)Nc1ccc2c(Cl)c(OCCBr)oc(=O)c2c1)c1cccc2ccccc12`, the K obs / 1 is 170000 M⁻¹ s⁻¹.
On to `O=C(Nc1ccc2c(Cl)c(OCCBr)oc(=O)c2c1)NC(c1ccccc1)c1ccccc1`, for which the K obs / 1 turned out to be 4410 M⁻¹ s⁻¹.
On to `Cc1ccc(C(=O)N[C@@H](Cc2ccccc2)C(=O)Nc2ccc3c(Cl)c(OCCBr)oc(=O)c3c2)cc1`, for which the K obs / 1 came out at 49000 M⁻¹ s⁻¹.
The same measure, in the same setting: under `Cc1cccc(C(=O)N[C@@H](Cc2ccccc2)C(=O)Nc2ccc3c(Cl)c(OCCBr)oc(=O)c3c2)c1` stands 31000 M⁻¹ s⁻¹; under `CC(Br)COc1oc(=O)c2cc(N)ccc2c1Cl` (configuration not stated), 24000 M⁻¹ s⁻¹.
Consider `O=c1oc(OCCBr)c(Cl)c2ccc(NC(=S)Nc3ccccc3)cc12`, for which the K obs / 1 is more than 480000 M⁻¹ s⁻¹.

For another experiment the target is unchanged. Description: Inhibition of human leukocyte elastase. In outline:
as §1
As for `CC(C)COc1oc(=O)c2cc(N)ccc2c1Cl`, the [I] is 50 µM.
As to `CC(C)Oc1oc(=O)c2cc(N)ccc2c1Cl`, the [I] was found to be 26 µM.
Molecule `COCCOc1oc(=O)c2cc(N)ccc2c1Cl` had a [I] of 7.8 µM.
The molecule `COCCOCCOc1oc(=O)c2cc(N)ccc2c1Cl` gave a [I] of 710 µM.

The target in the next experiment is T3, Chymotrypsin-like elastase family member 2A (Sus scrofa) (UniProt P08419).
T3 sequence (whole entry): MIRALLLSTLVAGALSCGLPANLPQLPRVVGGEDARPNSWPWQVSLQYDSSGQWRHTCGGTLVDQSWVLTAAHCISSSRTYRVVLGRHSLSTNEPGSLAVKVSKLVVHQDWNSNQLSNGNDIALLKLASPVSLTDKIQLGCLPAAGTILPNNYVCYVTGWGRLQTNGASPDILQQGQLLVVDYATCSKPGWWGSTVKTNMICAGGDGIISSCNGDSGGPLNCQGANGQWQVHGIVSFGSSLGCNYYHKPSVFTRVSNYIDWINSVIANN
Description: The second order inactivation rate constant expressed as inhibition of porcine pancreatic elastase (PPE).Inhibitor concentrations were 0.04-2.0 mM.
Regarding `COC(=O)CCCC(=O)Nc1ccc2c(Cl)c(OCCBr)oc(=O)c2c1`, the K obs / 1 was determined as 2730 M⁻¹ s⁻¹.
On to `O=C(CCc1ccccc1)Nc1ccc2c(Cl)c(OCCBr)oc(=O)c2c1`, for which the K obs / 1 amounted to 11 M⁻¹ s⁻¹.
On to `O=C(Nc1ccccc1)Nc1cccc(C(=O)NC(Cc2ccccc2)C(=O)Nc2ccc3c(Cl)c(OCCBr)oc(=O)c3c2)c1` (configuration not stated), for which the K obs / 1 was determined as 300 M⁻¹ s⁻¹.
Molecule `O=C(Nc1ccccc1)Nc1ccc(C(=O)NC(Cc2ccccc2)C(=O)Nc2ccc3c(Cl)c(OCCBr)oc(=O)c3c2)cc1` (configuration not stated) had a K obs / 1 of 130 M⁻¹ s⁻¹.
As for `O=C(N[C@@H](Cc1ccccc1)C(=O)Nc1ccc2c(Cl)c(OCCBr)oc(=O)c2c1)c1ccccc1`, the K obs / 1 came to 11 M⁻¹ s⁻¹.
In turn, `C[C@H](NC(=O)Nc1ccc2c(Cl)c(OCCBr)oc(=O)c2c1)c1cccc2ccccc12` gave a K obs / 1 of 40 M⁻¹ s⁻¹.
The molecule `O=C(Nc1ccc2c(Cl)c(OCCBr)oc(=O)c2c1)NC(c1ccccc1)c1ccccc1` yielded a K obs / 1 of 6 M⁻¹ s⁻¹.
Still for that read-out and setting: under `Cc1ccc(C(=O)N[C@@H](Cc2ccccc2)C(=O)Nc2ccc3c(Cl)c(OCCBr)oc(=O)c3c2)cc1` stands 32 M⁻¹ s⁻¹; under `COC(=O)CCC(=O)Nc1ccc2c(Cl)c(OCCBr)oc(=O)c2c1`, 1500 M⁻¹ s⁻¹; under `CC(C)(C)NC(=O)Nc1ccc2c(Cl)c(OCCBr)oc(=O)c2c1`, 6600 M⁻¹ s⁻¹.
`Cc1cccc(C(=O)N[C@@H](Cc2ccccc2)C(=O)Nc2ccc3c(Cl)c(OCCBr)oc(=O)c3c2)c1`: the K obs / 1 turned out to be 3500 M⁻¹ s⁻¹.
Regarding `CC(Br)COc1oc(=O)c2cc(N)ccc2c1Cl` (configuration not stated), the K obs / 1 came out at 62 M⁻¹ s⁻¹.
`O=c1oc(OCCBr)c(Cl)c2ccc(NC(=S)Nc3ccccc3)cc12` returned a K obs / 1 of 1250 M⁻¹ s⁻¹.
